{"source": "ChEMBL document CHEMBL5346864", "about": "“Identification of L. infantum trypanothione synthetase inhibitors with leishmanicidal activity from a (non-biased) in-house chemical library” (Eur J Med Chem, 2022)", "key": {"[1]": {"tested_on": "Leishmania infantum", "experiment": "Leishmanicidal activity against Leishmania infantum axenic amastigotes (MCAN/ES/89/IPZ229/1/89) assessed as inhibition of parasite proliferation measured after 24 hrs by resazurin dye based fluorescence analysis", "assay_type": "functional, organism-based", "details": "MCAN/ES/89/IPZ229/1/89, 24 h", "outline": "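L. infantum MCAN/ES/89/IPZ229/1/89 axenic amastigotes (M199-based medium, pH 5.4, 37 °C) from log cultures seeded at 10^6/mL and treated 24 h at 37 °C. Resazurin added for a further 24 h; fluorescence read at ex 560/em 590 nm, normalized to vehicle, EC50 from two-parameter fit; triplicate in three independent experiments.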"}, "[2]": {"experiment": "Selectivity index, ratio of CC50 for cytotoxicity against human HepG2 cells to EC50 for Anti-Leishmanial activity against GFP-expressing Leishmania infantum axenic amastigotes infected in human THP-1 cells", "assay_type": "toxicity, cell-based", "details": "read-out: Ratio CC50/EC50"}, "[3]": {"experiment": "Cytotoxicity against human HepG2 cells assessed as reduction in cell proliferation measured after 72 hrs by crystal violet staining based analysis", "assay_type": "toxicity"}, "[4]": {"tested_on": "Leishmania infantum", "experiment": "Induction of plasma membrane depolarization in Leishmania infantum axenic amastigotes at 1 uM incubated for 2 hrs by DiBAC4(3)-derived flow cytometry"}, "[5]": {"tested_on": "Leishmania infantum", "experiment": "Anti-leishmanial activity against GFP-expressing Leishmania infantum axenic amastigotes infected in human THP-1 cells assessed as reduction in live intracellular GFP+ amastigotes measured after 72 hrs by fluorescence based analysis", "assay_type": "functional, organism-based", "details": "THP-1, 72 h", "outline": "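THP-1 monocytes differentiated 24 h with 100 ng/mL PMA, infected 24 h with GFP-expressing L. infantum axenic amastigotes (5 × 10^6/mL), non-internalized parasites removed by washes and a 24 h horse-serum challenge. Treatment for 72 h at 37 °C in RPMI with 10% horse serum. SDS lysis; live (propidium iodide-negative) GFP+ amastigotes counted by flow cytometry, normalized to vehicle, EC50 by two-parameter fit; three independent experiments.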"}, "[6]": {"tested_on": "Leishmania infantum", "experiment": "Induction of mitochondrial inner membrane depolarization in Leishmania infantum axenic amastigotes at 5 uM incubated for 2 hrs by TMRM-derived flow cytometry"}, "[7]": {"tested_on": "Leishmania infantum", "experiment": "Increase in the intracellular superoxide radical concentration in Leishmania infantum axenic amastigotes at 1 uM incubated for 2 hrs by DHE-derived flow cytometry", "assay_type": "functional, cell-based"}, "[8]": {"experiment": "Inhibition of N-terminal His6-tagged recombinant Leishmania infantum promastigotes (MCAN/ES/89/IPZ229/1/89) TryS expressed in Escherichia coli BL21(DE3) Rossetta by BIOMOL Green reagent based assay", "outline": "(§1)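 Recombinant His-LiTryS at 25 nM final, 100 mM HEPES pH 8, 0.5 mM EDTA, 10 mM MgCl2, 100 µM DTT, 2% DMSO, 37 °C, 30 min. Saturating substrates: 150 µM ATP, 100 µM GSH, 2 mM Spd or 500 µM GspdSH. […] Phosphate via BIOMOL Green, A650; 6-point curves, triplicate, three experiments.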"}, "[9]": {"experiment": "(§2) Inhibition of N-terminal His6-tagged recombinant Leishmania infantum promastigotes (MCAN/ES/89/IPZ229/1/89) TryS expressed in Escherichia coli BL21(DE3) Rossetta using saturating concentrations of ATP, GSH and Spd as substrate measured after 30 mins by BIOMOL Green reagent based assay", "outline": "as §1"}, "[10]": {"experiment": "as §2, with “ATP and” for “ATP,”, “Km concentration of GspdSH” for “Spd”"}, "[11]": {"experiment": "as §2, with “ATP” for “ATP, GSH”, “Spd and Km concentration of GSH” for “Spd”"}, "[12]": {"experiment": "(§3) Mixed inhibition of N-terminal His6-tagged recombinant Leishmania infantum promastigotes (MCAN/ES/89/IPZ229/1/89) TryS expressed in Escherichia coli BL21(DE3) Rossetta with fixed concentration of ATP and GSH and varying concentrations of GspdSH as substrate measured after 30 mins by Lineweaver-Burk double-reciprocal plot analysis", "outline": "(§4)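 Recombinant His-tagged LiTryS (62.5 nM added to start) in 100 mM HEPES pH 8, 50 µL, 37 °C, 30 min; phosphate read with BIOMOL Green at 650 nm. Four inhibitor concentrations crossed with four varied substrate levels, no enzyme preincubation. […] Lineweaver-Burk analysis, three experiments.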"}, "[13]": {"experiment": "Inhibition of N-terminal His6-tagged recombinant Leishmania infantum promastigotes (MCAN/ES/89/IPZ229/1/89) TryS expressed in Escherichia coli BL21(DE3) Rossetta using saturating concentrations of ATP, GSH and GspdSH as substrate measured after 30 mins by BIOMOL Green reagent based assay", "outline": "as §1"}, "[14]": {"experiment": "as §2, with “ATP and” for “ATP,”, “and Km concentration of” for “and”"}, "[15]": {"experiment": "as §2, with “of” for “of ATP,”, “Spd and Km concentration of ATP” for “Spd”"}, "[16]": {"experiment": "as §3, with “Competitive” for “Mixed”", "outline": "as §4"}, "[17]": {"experiment": "as §3, with “Competitive” for “Mixed”, “Spd” for “ATP”, “ATP” for “GspdSH”", "outline": "as §4"}}, "note": "Activity calls are given as the source filed them. The calls are words filed in the database; no cut-off is given here."}
{"smiles": "CCCCCCCCCCCCCCCCOP(=O)([O-])OCC[N+](C)(C)C", "note": "[MILTEFOSINE]", "values": [{"measurement": "EC50", "setting": "[1]", "value": 0.5, "unit": "µM"}, {"measurement": "selectivity ratio", "setting": "[2]", "value": "> 107"}, {"measurement": "CC50 at 72 h", "setting": "[3]", "value": "> 75", "unit": "µM"}, {"measurement": "Activity", "setting": "[4]", "value": "Active"}, {"measurement": "EC50", "setting": "[5]", "value": 0.7, "unit": "µM"}, {"measurement": "Activity", "setting": "[6]", "value": "Active"}, {"measurement": "Activity", "setting": "[7]", "value": "Active"}, {"measurement": "IC50", "setting": "[8]", "value": 45.6, "unit": "µM"}]}
{"smiles": "O=C(OC[C@H]1O[C@H](O[C@H]2O[C@H](COC(=O)c3cc(O)c(O)c(O)c3)[C@@H](OC(=O)c3cc(O)c(O)c(O)c3)[C@H](OC(=O)c3cc(O)c(O)c(O)c3)[C@H]2OC(=O)c2cc(O)c(O)c(O)c2)[C@H](OC(=O)c2cc(O)c(O)c(O)c2)[C@@H](OC(=O)c2cc(O)c(O)c(O)c2)[C@@H]1OC(=O)c1cc(O)c(O)c(O)c1)c1cc(O)c(O)c(O)c1", "values": [{"measurement": "EC50", "setting": "[1]", "value": 43.7, "unit": "µM"}, {"measurement": "IC50", "setting": "[9]", "value": 4.4, "unit": "µM"}, {"measurement": "IC50", "setting": "[10]", "value": 2, "unit": "µM"}, {"measurement": "IC50", "setting": "[11]", "value": 5.4, "unit": "µM"}, {"measurement": "Ki", "setting": "[12]", "value": 0.8, "unit": "µM"}, {"measurement": "IC50", "setting": "[13]", "value": 2.2, "unit": "µM"}, {"measurement": "IC50", "setting": "[14]", "value": 5.6, "unit": "µM"}, {"measurement": "IC50", "setting": "[15]", "value": 5.4, "unit": "µM"}]}
{"smiles": "CCCCCCCCCCCCCCCOc1cc(C[N+](C)(C)C2CCCC2)ccc1OCCCCCCCCCCCCCC", "values": [{"measurement": "EC50", "setting": "[1]", "value": "> 75", "unit": "µM"}, {"measurement": "IC50", "setting": "[9]", "value": 9.8, "unit": "µM"}, {"measurement": "IC50", "setting": "[10]", "value": 6, "unit": "µM"}, {"measurement": "IC50", "setting": "[11]", "value": 8.7, "unit": "µM"}, {"measurement": "IC50", "setting": "[13]", "value": 7.5, "unit": "µM"}, {"measurement": "IC50", "setting": "[14]", "value": 8.4, "unit": "µM"}, {"measurement": "IC50", "setting": "[15]", "value": 8.9, "unit": "µM"}]}
{"smiles": "NCCCCc1cn(-c2ccc(-c3nc(-c4ccc(Oc5ccccc5)cc4)c(-c4ccccc4)s3)c(OCCN3CCNC3=O)c2)nn1", "values": [{"measurement": "EC50", "setting": "[1]", "value": 21.5, "unit": "µM"}, {"measurement": "Ki", "setting": "[16]", "value": 3.9, "unit": "µM"}, {"measurement": "selectivity ratio", "setting": "[2]", "value": 1.2}, {"measurement": "CC50 at 72 h", "setting": "[3]", "value": 15.9, "unit": "µM"}, {"measurement": "IC50", "setting": "[9]", "value": 14.8, "unit": "µM"}, {"measurement": "IC50", "setting": "[10]", "value": 10.7, "unit": "µM"}, {"measurement": "Ki", "setting": "[17]", "value": 5.4, "unit": "µM"}, {"measurement": "IC50", "setting": "[11]", "value": 14.2, "unit": "µM"}, {"measurement": "EC50", "setting": "[5]", "value": 13.5, "unit": "µM"}, {"measurement": "IC50", "setting": "[13]", "value": 16.2, "unit": "µM"}, {"measurement": "IC50", "setting": "[14]", "value": 10.9, "unit": "µM"}, {"measurement": "IC50", "setting": "[15]", "value": 8.7, "unit": "µM"}]}
{"smiles": "CCCCCCCCCCCC(=O)NC(COC(=O)c1ccc(OCCN)c(OCCN)c1)COC(=O)c1cc(OCCN)c(OCCN)c(OCCN)c1", "note": "(stereo unspecified)", "values": [{"measurement": "EC50", "setting": "[1]", "value": 7.3, "unit": "µM"}, {"measurement": "Ki", "setting": "[16]", "value": 2.6, "unit": "µM"}, {"measurement": "selectivity ratio", "setting": "[2]", "value": "> 4.2"}, {"measurement": "CC50 at 72 h", "setting": "[3]", "value": "> 75", "unit": "µM"}, {"measurement": "IC50", "setting": "[9]", "value": 14.8, "unit": "µM"}, {"measurement": "IC50", "setting": "[10]", "value": 4.9, "unit": "µM"}, {"measurement": "IC50", "setting": "[11]", "value": 14.6, "unit": "µM"}, {"measurement": "EC50", "setting": "[5]", "value": 17.9, "unit": "µM"}, {"measurement": "IC50", "setting": "[13]", "value": 7.2, "unit": "µM"}, {"measurement": "IC50", "setting": "[14]", "value": 9.9, "unit": "µM"}, {"measurement": "IC50", "setting": "[15]", "value": 13.4, "unit": "µM"}]}
{"smiles": "CCCCCCCCCCCCCCOc1ccc(C[N+](C)(C)C2CCCC2)cc1OC", "values": [{"measurement": "EC50", "setting": "[1]", "value": 0.4, "unit": "µM"}, {"measurement": "selectivity ratio", "setting": "[2]", "value": 35.5}, {"measurement": "CC50 at 72 h", "setting": "[3]", "value": 21.3, "unit": "µM"}, {"measurement": "Activity", "setting": "[4]", "value": "Active"}, {"measurement": "IC50", "setting": "[9]", "value": 7.9, "unit": "µM"}, {"measurement": "IC50", "setting": "[10]", "value": 3.8, "unit": "µM"}, {"measurement": "IC50", "setting": "[11]", "value": 7.8, "unit": "µM"}, {"measurement": "EC50", "setting": "[5]", "value": 0.6, "unit": "µM"}, {"measurement": "IC50", "setting": "[13]", "value": 7.1, "unit": "µM"}, {"measurement": "Activity", "setting": "[6]", "value": "Active"}, {"measurement": "IC50", "setting": "[14]", "value": 5.5, "unit": "µM"}, {"measurement": "IC50", "setting": "[15]", "value": 7.3, "unit": "µM"}, {"measurement": "Activity", "setting": "[7]", "value": "Active"}]}
{"smiles": "O=C(O[C@@H]1OC[C@@H](OC(=O)c2ccc(O)c(O)c2O)[C@@H](OC(=O)c2ccc(O)c(O)c2O)[C@H]1OC(=O)c1ccc(O)c(O)c1O)c1ccc(O)c(O)c1O", "values": [{"measurement": "EC50", "setting": "[1]", "value": 47.6, "unit": "µM"}, {"measurement": "IC50", "setting": "[9]", "value": 5.4, "unit": "µM"}, {"measurement": "IC50", "setting": "[10]", "value": 5.1, "unit": "µM"}, {"measurement": "IC50", "setting": "[11]", "value": 6.7, "unit": "µM"}, {"measurement": "IC50", "setting": "[13]", "value": 5.9, "unit": "µM"}, {"measurement": "IC50", "setting": "[14]", "value": 4.7, "unit": "µM"}, {"measurement": "IC50", "setting": "[15]", "value": 7.1, "unit": "µM"}]}
